Experimental data taken from ChEMBL document CHEMBL5661979, “Pharmacological inhibition of BMK1 suppresses tumor growth through promyelocytic leukemia protein” (Cancer Cell, 2010).

Tests used:
[1] = target: Ribosomal protein S6 kinase alpha-1 (Homo sapiens, UniProt Q15418); test: Inhibition of C-terminal RPS6KA1 kinase domain (unknown origin) assessed as remaining activity at 10 uM by ATP-competition binding assay relative to control
[2] = target: Serine/threonine-protein kinase A-Raf (Homo sapiens, UniProt P10398); test: Inhibition of ARAF in human HeLa cells lysate pre incubated for 15 mins followed by ATP acyl phosphate probe addition and measured after 10 mins by LC-MS/MS analysis; format: subcellular
Procedure, shortened: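 KiNativ-type profiling in HeLa lysate (5 mg/mL total protein). Lysate preincubated 15 min with inhibitor at 50, 10, 2, 0.8 or 0 μM, then ATP or ADP acylphosphate probe added (5 μM final) for 10 min. Reaction stopped with urea and analysed by targeted MS, using up to four fragment ions per kinase peptide-probe conjugate. % inhibition calculated against untreated lysate. Duplicate reactions.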

[3] = target: T1, Serine/threonine-protein kinase Sgk3 (Homo sapiens, UniProt Q96BR1); test: Inhibition of SGK3 K1 site in human HeLa cells lysate pre incubated for 15 mins followed by ATP acyl phosphate probe addition and measured after 10 mins by LC-MS/MS analysis; format: subcellular
T1 sequence (Q96BR1 whole entry): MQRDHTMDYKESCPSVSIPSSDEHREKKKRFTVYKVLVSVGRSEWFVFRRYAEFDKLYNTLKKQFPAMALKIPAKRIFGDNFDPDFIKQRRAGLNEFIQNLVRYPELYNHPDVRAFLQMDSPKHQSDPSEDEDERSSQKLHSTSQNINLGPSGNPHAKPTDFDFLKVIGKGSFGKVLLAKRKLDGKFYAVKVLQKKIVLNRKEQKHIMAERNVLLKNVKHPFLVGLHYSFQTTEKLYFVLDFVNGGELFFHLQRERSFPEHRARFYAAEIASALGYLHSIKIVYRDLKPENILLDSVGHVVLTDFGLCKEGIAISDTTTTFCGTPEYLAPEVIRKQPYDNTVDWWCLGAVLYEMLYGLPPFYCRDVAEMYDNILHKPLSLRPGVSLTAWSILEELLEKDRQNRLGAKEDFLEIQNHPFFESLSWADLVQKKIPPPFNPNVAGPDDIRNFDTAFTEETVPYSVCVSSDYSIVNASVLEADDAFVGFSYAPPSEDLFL

[4] = Inhibition of SRC/FYN/YES in human HeLa cells lysate pre incubated for 15 mins followed by ATP acyl phosphate probe addition and measured after 10 mins by LC-MS/MS analysis; format: subcellular
[5] = target: Transcription intermediary factor 1-beta (Homo sapiens, UniProt Q13263); test: Inhibition of TIF1b in human HeLa cells lysate pre incubated for 15 mins followed by ATP acyl phosphate probe addition and measured after 10 mins by LC-MS/MS analysis; format: subcellular
[6] = Inhibition of NEK6/7 in human HeLa cells lysate pre incubated for 15 mins followed by ADP acyl phosphate probe addition and measured after 10 mins by LC-MS/MS analysis; format: subcellular
[7] = target: T2, Serine/threonine-protein kinase 4 (Homo sapiens) (UniProt Q13043); test: Inhibition of MST1 in human HeLa cells lysate at 50 uM pre incubated for 15 mins followed by ADP acyl phosphate probe addition and measured after 10 mins by LC-MS/MS analysis relative to control; format: subcellular; conditions: time 25.0 min
T2 sequence (whole entry): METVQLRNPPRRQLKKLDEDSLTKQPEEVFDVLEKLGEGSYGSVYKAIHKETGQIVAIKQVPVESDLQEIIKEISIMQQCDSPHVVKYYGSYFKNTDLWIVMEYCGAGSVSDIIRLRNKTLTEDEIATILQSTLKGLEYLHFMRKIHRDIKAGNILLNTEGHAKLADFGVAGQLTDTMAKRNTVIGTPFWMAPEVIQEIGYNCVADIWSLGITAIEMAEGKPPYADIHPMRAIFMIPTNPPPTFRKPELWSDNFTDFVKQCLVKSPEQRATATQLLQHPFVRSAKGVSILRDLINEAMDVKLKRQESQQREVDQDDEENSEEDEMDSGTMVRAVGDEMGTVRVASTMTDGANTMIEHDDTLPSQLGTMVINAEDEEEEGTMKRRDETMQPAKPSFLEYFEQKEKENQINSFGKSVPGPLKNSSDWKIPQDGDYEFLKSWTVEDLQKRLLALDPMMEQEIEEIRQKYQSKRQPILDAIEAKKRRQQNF

[8] = target: Epidermal growth factor receptor (Homo sapiens, UniProt P00533); test: Inhibition of EGFR in human HeLa cells lysate at 50 uM pre incubated for 15 mins followed by ADP acyl phosphate probe addition and measured after 10 mins by LC-MS/MS analysis relative to control; format: subcellular; conditions: time 25.0 min
[9] = Inhibition of NEK6/7 in human HeLa cells lysate at 10 uM pre incubated for 15 mins followed by ADP acyl phosphate probe addition and measured after 10 mins by LC-MS/MS analysis relative to control; conditions: 25 min, condition cancer
[10] = target: Mitogen-activated protein kinase 4 (Homo sapiens, UniProt P31152); test: Inhibition of ERK4 in human HeLa cells lysate at 50 uM pre incubated for 15 mins followed by ATP acyl phosphate probe addition and measured after 10 mins by LC-MS/MS analysis relative to control; format: subcellular; conditions: time 25.0 min
[11] = target: T3, Dual specificity mitogen-activated protein kinase kinase 4 (Homo sapiens) (UniProt P45985); test: Inhibition of MAP2K4 in human HeLa cells lysate at 10 uM pre incubated for 15 mins followed by ATP acyl phosphate probe addition and measured after 10 mins by LC-MS/MS analysis relative to control; format: subcellular; conditions: time 25.0 min
T3 sequence (whole entry): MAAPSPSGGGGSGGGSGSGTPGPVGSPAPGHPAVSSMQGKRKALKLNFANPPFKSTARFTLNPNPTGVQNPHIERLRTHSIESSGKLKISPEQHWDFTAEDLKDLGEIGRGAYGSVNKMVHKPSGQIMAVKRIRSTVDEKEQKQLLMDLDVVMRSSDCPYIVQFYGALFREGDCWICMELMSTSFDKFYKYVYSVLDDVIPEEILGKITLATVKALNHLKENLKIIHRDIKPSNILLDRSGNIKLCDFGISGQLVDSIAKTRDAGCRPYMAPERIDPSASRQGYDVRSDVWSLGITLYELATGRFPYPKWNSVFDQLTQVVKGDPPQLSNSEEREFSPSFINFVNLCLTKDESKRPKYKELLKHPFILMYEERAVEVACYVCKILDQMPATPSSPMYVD

[12] = target: Glycogen synthase kinase-3 beta (Homo sapiens, UniProt P49841); test: Inhibition of GSK3B isoform 2 in human HeLa cells lysate at 2 uM pre incubated for 15 mins followed by ATP acyl phosphate probe addition and measured after 10 mins by LC-MS/MS analysis relative to control; format: subcellular; conditions: time 25.0 min
[13] = target: Serine/threonine-protein kinase SMG1 (Homo sapiens, UniProt Q96Q15); test: Inhibition of SMG1 in human HeLa cells lysate at 2 uM pre incubated for 15 mins followed by ATP acyl phosphate probe addition and measured after 10 mins by LC-MS/MS analysis relative to control; format: subcellular; conditions: time 25.0 min

Transcription intermediary factor 1-beta, sequence (Q13263 whole entry): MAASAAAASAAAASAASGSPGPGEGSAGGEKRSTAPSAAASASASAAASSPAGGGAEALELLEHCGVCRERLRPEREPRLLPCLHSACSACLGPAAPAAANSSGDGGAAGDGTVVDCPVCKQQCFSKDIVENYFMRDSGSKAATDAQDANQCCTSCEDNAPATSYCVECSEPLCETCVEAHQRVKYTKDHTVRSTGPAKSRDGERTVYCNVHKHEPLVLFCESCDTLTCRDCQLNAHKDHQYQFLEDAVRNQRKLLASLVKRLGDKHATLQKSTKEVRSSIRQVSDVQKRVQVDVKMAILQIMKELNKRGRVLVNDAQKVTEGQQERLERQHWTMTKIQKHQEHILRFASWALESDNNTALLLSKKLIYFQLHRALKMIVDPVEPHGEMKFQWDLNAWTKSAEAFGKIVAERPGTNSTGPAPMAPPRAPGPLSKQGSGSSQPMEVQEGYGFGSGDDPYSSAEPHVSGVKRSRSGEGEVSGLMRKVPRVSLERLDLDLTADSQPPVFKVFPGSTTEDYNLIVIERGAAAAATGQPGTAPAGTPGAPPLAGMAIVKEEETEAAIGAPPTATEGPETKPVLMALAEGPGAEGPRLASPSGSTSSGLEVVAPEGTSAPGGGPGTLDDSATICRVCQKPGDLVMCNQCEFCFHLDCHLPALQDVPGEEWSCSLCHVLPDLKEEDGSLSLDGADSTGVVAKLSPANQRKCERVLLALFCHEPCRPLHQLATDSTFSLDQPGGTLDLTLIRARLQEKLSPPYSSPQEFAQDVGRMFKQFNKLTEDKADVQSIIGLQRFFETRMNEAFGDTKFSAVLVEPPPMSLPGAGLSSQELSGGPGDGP
Serine/threonine-protein kinase A-Raf, sequence (P10398 whole entry, the tested form may be a part): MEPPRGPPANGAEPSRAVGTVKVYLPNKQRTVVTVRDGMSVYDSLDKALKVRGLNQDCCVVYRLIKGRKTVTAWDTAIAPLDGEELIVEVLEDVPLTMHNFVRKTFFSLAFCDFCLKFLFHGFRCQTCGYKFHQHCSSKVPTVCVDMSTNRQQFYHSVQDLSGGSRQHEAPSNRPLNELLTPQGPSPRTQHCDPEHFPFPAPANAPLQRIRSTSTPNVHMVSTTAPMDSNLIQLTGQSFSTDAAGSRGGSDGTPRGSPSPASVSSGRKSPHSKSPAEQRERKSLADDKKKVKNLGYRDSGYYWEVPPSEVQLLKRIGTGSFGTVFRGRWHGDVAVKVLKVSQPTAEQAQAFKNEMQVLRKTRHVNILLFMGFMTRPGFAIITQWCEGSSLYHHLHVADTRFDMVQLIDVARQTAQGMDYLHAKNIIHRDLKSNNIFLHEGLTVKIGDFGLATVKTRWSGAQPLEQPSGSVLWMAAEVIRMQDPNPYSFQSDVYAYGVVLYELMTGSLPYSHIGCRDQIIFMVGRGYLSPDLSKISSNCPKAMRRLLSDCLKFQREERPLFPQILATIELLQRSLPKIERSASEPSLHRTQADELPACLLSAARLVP
Glycogen synthase kinase-3 beta, sequence (P49841 whole entry, looked up, canonical isoform): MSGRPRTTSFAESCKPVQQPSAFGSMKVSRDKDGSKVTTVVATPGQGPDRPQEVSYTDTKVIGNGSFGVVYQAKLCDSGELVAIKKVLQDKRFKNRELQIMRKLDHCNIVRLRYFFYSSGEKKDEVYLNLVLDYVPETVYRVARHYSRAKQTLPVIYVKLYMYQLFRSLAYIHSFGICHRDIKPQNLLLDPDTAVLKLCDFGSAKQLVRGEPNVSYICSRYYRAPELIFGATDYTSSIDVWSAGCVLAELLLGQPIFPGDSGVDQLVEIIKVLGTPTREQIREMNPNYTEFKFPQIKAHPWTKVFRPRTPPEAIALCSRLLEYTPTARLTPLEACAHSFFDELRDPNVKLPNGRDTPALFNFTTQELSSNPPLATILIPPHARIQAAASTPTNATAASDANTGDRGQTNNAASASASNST
Mitogen-activated protein kinase 4, sequence (P31152 whole entry): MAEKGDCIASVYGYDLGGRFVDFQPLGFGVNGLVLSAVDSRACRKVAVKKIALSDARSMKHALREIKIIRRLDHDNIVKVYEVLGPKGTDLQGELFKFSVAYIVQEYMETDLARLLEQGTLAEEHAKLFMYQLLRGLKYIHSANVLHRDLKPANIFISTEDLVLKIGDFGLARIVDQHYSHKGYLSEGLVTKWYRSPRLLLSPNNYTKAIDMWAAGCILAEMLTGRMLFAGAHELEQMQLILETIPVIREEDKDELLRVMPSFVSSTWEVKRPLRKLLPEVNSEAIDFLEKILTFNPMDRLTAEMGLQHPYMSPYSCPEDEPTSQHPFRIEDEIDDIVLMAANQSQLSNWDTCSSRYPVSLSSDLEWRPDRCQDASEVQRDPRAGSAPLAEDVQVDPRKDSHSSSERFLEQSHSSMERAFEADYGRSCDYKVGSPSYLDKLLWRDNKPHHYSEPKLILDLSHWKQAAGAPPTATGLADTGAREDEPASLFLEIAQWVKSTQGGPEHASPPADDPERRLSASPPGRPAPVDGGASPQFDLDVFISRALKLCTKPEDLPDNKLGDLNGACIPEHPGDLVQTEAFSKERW
Epidermal growth factor receptor, sequence (P00533 whole entry): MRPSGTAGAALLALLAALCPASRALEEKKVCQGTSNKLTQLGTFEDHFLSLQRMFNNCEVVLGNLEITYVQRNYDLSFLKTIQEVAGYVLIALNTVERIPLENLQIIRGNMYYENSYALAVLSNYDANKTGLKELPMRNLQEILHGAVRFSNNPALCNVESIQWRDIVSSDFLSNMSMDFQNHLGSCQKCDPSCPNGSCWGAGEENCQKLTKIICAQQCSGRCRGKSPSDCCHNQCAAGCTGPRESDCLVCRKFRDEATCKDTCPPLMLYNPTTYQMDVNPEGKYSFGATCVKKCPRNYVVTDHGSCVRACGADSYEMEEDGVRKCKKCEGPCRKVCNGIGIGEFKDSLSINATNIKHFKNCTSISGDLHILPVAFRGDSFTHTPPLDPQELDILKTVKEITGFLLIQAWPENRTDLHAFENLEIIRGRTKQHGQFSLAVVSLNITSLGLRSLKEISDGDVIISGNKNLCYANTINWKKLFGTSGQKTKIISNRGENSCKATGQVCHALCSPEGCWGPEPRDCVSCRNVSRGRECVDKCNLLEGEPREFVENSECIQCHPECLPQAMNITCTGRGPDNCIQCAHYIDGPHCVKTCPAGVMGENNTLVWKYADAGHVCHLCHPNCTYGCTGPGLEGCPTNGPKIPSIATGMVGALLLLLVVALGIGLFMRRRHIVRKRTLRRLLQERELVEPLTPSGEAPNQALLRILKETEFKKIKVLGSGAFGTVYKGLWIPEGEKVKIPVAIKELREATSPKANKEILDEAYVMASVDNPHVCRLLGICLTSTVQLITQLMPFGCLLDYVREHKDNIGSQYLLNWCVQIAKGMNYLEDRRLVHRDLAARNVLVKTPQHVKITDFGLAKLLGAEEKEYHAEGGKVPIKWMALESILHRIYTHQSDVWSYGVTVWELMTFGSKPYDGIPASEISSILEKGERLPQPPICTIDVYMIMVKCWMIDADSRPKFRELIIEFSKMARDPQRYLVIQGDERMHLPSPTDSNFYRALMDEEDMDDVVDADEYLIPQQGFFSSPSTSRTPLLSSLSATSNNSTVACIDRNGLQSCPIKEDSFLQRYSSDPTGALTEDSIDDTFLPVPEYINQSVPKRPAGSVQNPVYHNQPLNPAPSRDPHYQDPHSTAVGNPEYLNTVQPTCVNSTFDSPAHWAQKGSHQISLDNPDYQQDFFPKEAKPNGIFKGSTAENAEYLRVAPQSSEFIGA
Ribosomal protein S6 kinase alpha-1, sequence (Q15418 whole entry, the tested form may be a part): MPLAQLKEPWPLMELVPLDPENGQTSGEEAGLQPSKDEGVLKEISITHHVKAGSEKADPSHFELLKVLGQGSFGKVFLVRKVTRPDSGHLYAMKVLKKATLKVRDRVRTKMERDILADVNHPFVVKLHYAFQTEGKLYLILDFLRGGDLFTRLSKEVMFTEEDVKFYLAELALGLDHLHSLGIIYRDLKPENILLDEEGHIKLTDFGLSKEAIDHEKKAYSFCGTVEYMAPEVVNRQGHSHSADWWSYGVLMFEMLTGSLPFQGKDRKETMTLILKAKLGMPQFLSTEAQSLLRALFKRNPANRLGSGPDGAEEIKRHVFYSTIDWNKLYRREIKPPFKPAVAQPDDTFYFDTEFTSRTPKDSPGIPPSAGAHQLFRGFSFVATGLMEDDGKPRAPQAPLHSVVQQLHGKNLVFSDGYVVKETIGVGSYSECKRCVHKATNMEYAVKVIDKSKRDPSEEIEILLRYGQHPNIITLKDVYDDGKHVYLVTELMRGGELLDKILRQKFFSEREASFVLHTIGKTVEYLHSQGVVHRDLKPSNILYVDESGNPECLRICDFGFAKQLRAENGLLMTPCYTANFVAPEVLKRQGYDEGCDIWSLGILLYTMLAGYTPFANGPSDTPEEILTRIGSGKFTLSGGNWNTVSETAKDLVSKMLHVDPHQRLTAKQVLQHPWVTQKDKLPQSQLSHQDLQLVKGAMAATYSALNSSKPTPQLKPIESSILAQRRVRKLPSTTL

For `CCOc1cc(N2CCC(O)CC2)ccc1Nc1ncc2c(n1)N(C)c1ccccc1C(=O)N2C`, which Activity [1] is on record?
Its Activity is 28%.

And the IC50 [2]?
Its IC50 is greater than 50 µM.

And the IC50 [3]?
The IC50 was greater than 50 µM.

And the IC50 [4]?
Its IC50 is greater than 50 µM.

And the IC50 [5]?
Its IC50 is greater than 50 µM.

What about the IC50 [6] of the same compound?
The IC50 was greater than 50 µM.

What about the inhibition [7] of the same compound?
Its inhibition is 10.2%.

What about the inhibition [8] of the same compound?
The inhibition was 5.9%.

And the inhibition at 10 µM [9]?
Its inhibition at 10 µM is -11.8%.

And the inhibition [10]?
Its inhibition is 28.7%.

What about the inhibition [11] of the same compound?
The inhibition was 3.9%.

What about the inhibition [12] of the same compound?
Its inhibition is 7.8%.

What about the inhibition [13] of the same compound?
The inhibition was 1.8%.
